Measurements published in ChEMBL document CHEMBL1151213, “Yucca schidigera bark: phenolic constituents and antioxidant activity” (J Nat Prod, 2004).

Legend:
Type in all cases: functional
[1] = Antioxidant activity against beta-carotene and linoleic acid assessed as inhibition of bleaching of beta-carotene at 60 mins by autooxidation assay; design: concentration or dose not given beside the values
How it was run: (§1)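 Heat-induced oxidation of an aqueous emulsion of β-carotene, linoleic acid and Tween 20, held at 50 °C for 3 h. β-Carotene bleaching was followed by A470 at intervals. AA = [1 − (A0 − At)/(A00 − A0t)] × 100, taking absorbances with and without test sample at start and at time t. Run in triplicate; BHT served as positive control.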

[2] = Antioxidant activity against beta-carotene and linoleic acid assessed as inhibition of bleaching of beta-carotene at 120 mins by autooxidation assay; design: concentration or dose not given beside the values; how it was run: as §1
[3] = Antioxidant activity against ABTS radical assessed as TEAC units
How it was run: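 ABTS radical cation solution diluted in PBS pH 7.4 to A734 0.70, equilibrated at 30 °C. Samples in methanol at 0.3, 0.5, 1, 1.5 and 2 mM; reaction started by adding diluted ABTS to sample. Percent inhibition of A734 versus methanol blank plotted against concentration, in triplicate. Value is Trolox concentration with the same capacity as 1 mM sample.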

Row | Compound | Activity [1] [%] | Activity [2] [%] | Activity [3] [mM] | inhibition [1] [%]
1 | O=C1Oc2cc(O)c3c(c2[C@]12c1c(O)cc(O)cc1O[C@@H]2c1ccc(O)cc1)O[C@H](c1ccc(O)cc1)[C@H](O)C3 | 24.4 | 51 | 1.79 | 
2 | Oc1ccc(/C=C/c2cc(O)cc(O)c2)cc1 | 24.9 | 45.9 | 1.9 | 
3 | O=C1Oc2cc(O)cc(/C=C/c3ccc(O)cc3)c2[C@]12c1c(O)cc(O)cc1O[C@@H]2c1ccc(O)cc1 | 76.3 | 72.1 | 1.09 | 
4 | O=C1[C@@H](c2ccc(O)cc2)Oc2cc(O)cc(O)c2[C@@]12c1c(O)cc(O)cc1[C@H](O)[C@H]2c1ccc(O)cc1 | 40.6 | 43.4 | 1.04 | 
5 | COc1c(O)cc(/C=C/c2cc(O)cc3c2[C@]2(C(=O)O3)c3c(O)cc(O)cc3O[C@@H]2c2ccc(O)cc2)cc1O |  | 66.2 | 1.42 | 66.4
6 | O=C1Oc2cc(O)cc(/C=C/c3ccc(O)cc3)c2[C@@]12c1c(O)cc(O)cc1O[C@@H]2c1ccc(O)cc1 | 52.6 | 72.1 | 0.96 | 
7 | COc1c(O)cc(/C=C/c2cc(O)cc3c2[C@@]2(C(=O)O3)c3c(O)cc(O)cc3O[C@@H]2c2ccc(O)cc2)cc1O | 59.5 | 71.7 | 1.6 | 
8 | COc1c(O)cc(/C=C/c2cc(O)cc(O)c2)cc1O | 3.1 | 2.9 | 2.25 | 
9 | COc1c(O)cc(/C=C/c2cc(O)cc(O)c2)c2c1OC(=O)[C@@]21c2c(O)cc(O)cc2O[C@@H]1c1ccc(O)cc1 | 74.3 | 79.3 | 1.85 | 
10 | O=c1c(O)c(-c2ccc(O)c(O)c2)oc2cc(O)cc(O)c12 |  |  | 2.6 | 
